# How the values were obtained:
# [1] = Half life in rat at 5 mg/kg, po; type: ADME, organism-based; design: dose 5 mg/kg, route oral; conditions: in vivo
# Method in brief: (§1)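 Rats (n = 6) dosed at 5 mg/kg by iv and po routes. Plasma clearance and steady-state volume of distribution were taken from iv dosing. Cmax (maximal concentration) and terminal half-life were taken from oral dosing. AUC and oral bioavailability (F) are also reported.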
# Dipeptidyl peptidase 8 = Dipeptidyl peptidase 8 (Homo sapiens, UniProt Q6V1X1); assay: Inhibition of DPP8
# Chain of Dipeptidyl peptidase 8 (Q6V1X1 whole entry): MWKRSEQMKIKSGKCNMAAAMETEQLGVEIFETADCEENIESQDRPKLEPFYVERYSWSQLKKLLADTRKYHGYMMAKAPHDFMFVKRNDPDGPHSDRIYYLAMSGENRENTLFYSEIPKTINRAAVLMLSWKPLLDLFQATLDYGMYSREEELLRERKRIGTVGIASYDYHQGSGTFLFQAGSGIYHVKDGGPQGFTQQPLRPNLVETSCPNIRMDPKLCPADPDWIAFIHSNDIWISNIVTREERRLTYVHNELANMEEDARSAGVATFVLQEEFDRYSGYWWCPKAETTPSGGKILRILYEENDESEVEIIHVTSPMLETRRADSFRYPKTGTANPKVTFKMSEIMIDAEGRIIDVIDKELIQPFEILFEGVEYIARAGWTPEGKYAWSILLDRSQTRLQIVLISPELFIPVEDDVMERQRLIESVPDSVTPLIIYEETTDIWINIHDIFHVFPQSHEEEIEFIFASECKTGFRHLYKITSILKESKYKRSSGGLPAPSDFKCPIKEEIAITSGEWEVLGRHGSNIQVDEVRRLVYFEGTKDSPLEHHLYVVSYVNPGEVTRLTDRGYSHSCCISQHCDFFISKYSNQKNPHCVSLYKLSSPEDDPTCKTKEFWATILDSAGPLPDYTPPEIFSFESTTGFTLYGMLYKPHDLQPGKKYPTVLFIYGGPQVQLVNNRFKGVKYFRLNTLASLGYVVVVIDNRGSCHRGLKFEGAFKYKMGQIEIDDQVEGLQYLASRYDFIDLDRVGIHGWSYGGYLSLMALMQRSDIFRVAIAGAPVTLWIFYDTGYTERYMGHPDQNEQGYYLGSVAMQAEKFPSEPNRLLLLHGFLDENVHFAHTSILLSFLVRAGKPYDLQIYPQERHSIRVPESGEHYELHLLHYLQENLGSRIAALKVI
# Dipeptidyl peptidase 9 = Dipeptidyl peptidase 9 (Homo sapiens, UniProt Q86TI2); assay: Inhibition of DPP9
# Chain of Dipeptidyl peptidase 9 (Q86TI2 whole entry): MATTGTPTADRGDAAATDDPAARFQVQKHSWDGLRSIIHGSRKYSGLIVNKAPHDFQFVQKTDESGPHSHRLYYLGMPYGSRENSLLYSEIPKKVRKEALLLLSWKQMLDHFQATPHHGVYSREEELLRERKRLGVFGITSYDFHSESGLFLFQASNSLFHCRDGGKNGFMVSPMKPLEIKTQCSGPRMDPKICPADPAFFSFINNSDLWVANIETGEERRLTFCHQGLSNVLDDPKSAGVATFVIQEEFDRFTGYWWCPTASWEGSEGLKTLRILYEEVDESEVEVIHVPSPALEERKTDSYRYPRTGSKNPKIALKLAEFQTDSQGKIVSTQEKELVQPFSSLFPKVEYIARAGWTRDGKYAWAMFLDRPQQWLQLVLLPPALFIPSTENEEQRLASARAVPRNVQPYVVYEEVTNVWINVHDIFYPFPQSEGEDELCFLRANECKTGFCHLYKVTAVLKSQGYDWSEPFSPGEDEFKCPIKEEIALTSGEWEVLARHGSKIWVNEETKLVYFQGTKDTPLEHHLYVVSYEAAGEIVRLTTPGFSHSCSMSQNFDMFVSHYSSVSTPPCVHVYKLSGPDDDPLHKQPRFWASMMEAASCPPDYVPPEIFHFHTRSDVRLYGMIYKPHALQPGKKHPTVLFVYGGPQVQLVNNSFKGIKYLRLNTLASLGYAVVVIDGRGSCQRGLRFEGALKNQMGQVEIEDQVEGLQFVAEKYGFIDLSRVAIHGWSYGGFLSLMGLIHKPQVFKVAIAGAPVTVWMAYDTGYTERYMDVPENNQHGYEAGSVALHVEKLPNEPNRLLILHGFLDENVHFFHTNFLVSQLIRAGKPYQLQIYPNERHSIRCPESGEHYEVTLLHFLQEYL
# [2] = Cmax in rat at 5 mg/kg, po; type: ADME, organism-based; design: dose 5 mg/kg, route oral; conditions: in vivo; method in brief: as §1
# [3] = Plasma clearance in rat at 5 mg/kg, iv; type: ADME, organism-based; design: dose 5 mg/kg, route intravenous; method in brief: as §1
# [4] = Oral bioavailability in rat at 5 mg/kg, po; type: ADME, organism-based; conditions: in vivo; method in brief: as §1
# [5] = Volume of distribution at steady state in rat at 5 mg/kg, iv; type: ADME, organism-based; design: dose 5 mg/kg, route intravenous; conditions: in vivo, read-out: Vss; method in brief: as §1
# Rattus norvegicus = assay: AUC in rat at 5 mg/kg, po; type: ADME, organism-based, Plasma; design: dose 5 mg/kg, route oral; conditions: in vivo; method in brief: as §1
compound,measurement,setting,value
CS(=O)(=O)c1cccc(-c2cc(N3C[C@H](N)[C@@H](c4cc(F)c(F)cc4F)CC3=O)ncn2)c1,half-life,[1],7.8 h
same,Ki,Dipeptidyl peptidase 8,> 30 µM
same,Ki,Dipeptidyl peptidase 9,> 30 µM
same,Cmax,[2],2000 ng/mL
same,clearance,[3],3.17 mL/min/kg
same,bioavailability,[4],90.3%
same,Vd,[5],1.28 L/kg
same,AUC,Rattus norvegicus,24400 ng·h/mL
N[C@H]1CN(c2cc(N3CC[C@@H](O)C3)ncn2)C(=O)C[C@@H]1c1cc(F)c(F)cc1F,Ki,Dipeptidyl peptidase 8,> 30 µM
CS(=O)(=O)c1cccc(CCN2C[C@H](N)[C@@H](c3cc(F)c(F)cc3F)CC2=O)c1,half-life,[1],1.8 h
same,Cmax,[2],710 ng/mL
same,clearance,[3],30.2 mL/min/kg
same,bioavailability,[4],27.6%
same,Vd,[5],1.24 L/kg
same,AUC,Rattus norvegicus,771 ng·h/mL
Cl.N[C@H]1CN(CCc2ccc3c(c2)OCO3)C(=O)C[C@@H]1c1cc(F)c(F)cc1F,half-life,[1],0.42 h
same,Cmax,[2],192 ng/mL
same,clearance,[3],36.3 mL/min/kg
same,bioavailability,[4],9%
same,Vd,[5],1.04 L/kg
same,AUC,Rattus norvegicus,223 ng·h/mL

# From ChEMBL document CHEMBL1143002, “Discovery and structure-activity relationships of piperidinone- and piperidine-constrained phenethylamines as novel, potent, and selective dipeptidyl peptidase IV inhibitors” (J Med Chem, 2007)
